# Data published in ChEMBL document CHEMBL1914352, “Design, synthesis, docking, and biological evaluation of novel diazide-containing isoxazole- and pyrazole-based histone deacetylase probes” (J Med Chem, 2011).
# The source made the active and inactive calls. No cut-off for these calls is given here.
# What was measured:
# [1] = tested on: SH-SY5Y; experiment: Cytotoxicity against retinoic acid-differentiated human SH-SY5Y cells assessed as cell survival at 20 uM; type: cell-based
# Procedure, shortened: (§1)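 SH-SY5Y cells are differentiated for 7–8 days in 1% FBS medium with 10 µM retinoic acid, then seeded at 2×10^4 cells/well in 1% FBS medium with 5 µM RA. After 24 h they go into phenol-red-free 1% FBS/RA medium with DMSO or 0.5–50 µM inhibitor, without or with 100 µM LY294002, for 24 h. Readout: XTT viability as % survival vs vehicle, four replicates ± SD, one-way ANOVA with Dunnett.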
# [2] = target: T1, Stromelysin-1 (Homo sapiens, UniProt P08254); experiment: Inhibition of MMP3 assessed as activity remaining at […]
# Target sequence in this assay (P08254 100-477 limits assumed): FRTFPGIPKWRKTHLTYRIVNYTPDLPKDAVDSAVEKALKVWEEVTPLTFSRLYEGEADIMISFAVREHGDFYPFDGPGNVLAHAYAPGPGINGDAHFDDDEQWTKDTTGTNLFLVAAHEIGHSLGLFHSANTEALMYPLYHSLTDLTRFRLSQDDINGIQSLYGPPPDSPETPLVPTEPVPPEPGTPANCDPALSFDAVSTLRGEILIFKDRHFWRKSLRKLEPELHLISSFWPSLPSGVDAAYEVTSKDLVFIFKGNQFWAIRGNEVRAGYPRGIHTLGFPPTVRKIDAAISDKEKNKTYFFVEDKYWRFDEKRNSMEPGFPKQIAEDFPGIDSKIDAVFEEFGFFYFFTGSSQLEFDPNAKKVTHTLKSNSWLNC
# [3] = target: T2, Matrix metalloproteinase-9 (Homo sapiens, UniProt P14780); experiment: Inhibition of MMP9 assessed as activity remaining at […]
# [4] = target: T3, Matrix metalloproteinase-14 (Homo sapiens, UniProt P50281); experiment: Inhibition of MMP14 assessed as activity remaining at […]
# [5] = tested on: SH-SY5Y; experiment: Neuroprotective activity against LY294002-induced stress in retinoic acid differentiated human SH-SY5Y cells assessed as cell survival at 1 uM; type: functional, cell-based; procedure, shortened: as §1
# [6] = target: T4, Interstitial collagenase (Homo sapiens) (UniProt P03956); experiment: Inhibition of MMP1 assessed as activity remaining at […]
# T4 sequence (whole entry): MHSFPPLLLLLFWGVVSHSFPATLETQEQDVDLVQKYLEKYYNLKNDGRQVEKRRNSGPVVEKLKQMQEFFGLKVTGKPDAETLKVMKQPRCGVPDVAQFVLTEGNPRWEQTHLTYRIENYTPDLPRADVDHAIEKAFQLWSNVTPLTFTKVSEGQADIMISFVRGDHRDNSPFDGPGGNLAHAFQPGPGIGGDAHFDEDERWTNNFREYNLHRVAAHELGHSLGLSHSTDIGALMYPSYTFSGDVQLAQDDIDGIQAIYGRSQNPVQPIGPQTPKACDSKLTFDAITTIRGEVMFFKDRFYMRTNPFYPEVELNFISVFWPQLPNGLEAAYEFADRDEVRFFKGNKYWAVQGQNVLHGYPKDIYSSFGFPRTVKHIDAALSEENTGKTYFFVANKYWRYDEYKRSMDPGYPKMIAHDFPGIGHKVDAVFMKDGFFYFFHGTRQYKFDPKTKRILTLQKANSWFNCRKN
# [7] = tested on: SH-SY5Y; experiment: Neuroprotective activity against LY294002-induced stress in retinoic acid differentiated human SH-SY5Y cells assessed as cell survival at 0.5 uM; type: functional, cell-based; procedure, shortened: as §1
# [8] = target: T3, Matrix metalloproteinase-14; experiment: Inhibition of MMP14
# [9] = tested on: HepG2; experiment: Induction of apoptosis in human HepG2 cells assessed as cleavage of caspase 3 at 1 to 10 uM after 24 hrs by Western blot analysis; type: functional, cell-based
# Procedure, shortened: (§2)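 HepG2 cells are seeded at 2.7×10^5 cells/well in D7 medium (DMEM, 7% FBS), refed after 24 h, and after 1 h at 37 °C treated with DMSO or 1, 5 or 10 µM inhibitor. Lysis is in ice-cold 1% CHAPSO buffer (50 mM Hepes pH 7.4), 45 min at 4 °C. Immunoblots are probed for cleaved caspase 3 Asp175, acetyl-Lys373 p53, total p53 and GAPDH, detected by chemiluminescence, with band densitometry.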
# [10] = tested on: HepG2; experiment: Induction of apoptosis in human HepG2 cells assessed as hyperacetylation of p53 after 24 hrs by Western blot analysis; type: functional, cell-based; procedure, shortened: as §2
# [11] = target: T5, Interstitial collagenase (Homo sapiens, UniProt P03956); experiment: Inhibition of MMP1
# T5 sequence (P03956 whole entry): T4 sequence (whole entry)
# [12] = tested on: HepG2; experiment: Induction of apoptosis in human HepG2 cells assessed as hyperacetylation of p53 at 1 to 10 uM by Western blot analysis; type: functional, cell-based; procedure, shortened: as §2
# [13] = target: T1, Stromelysin-1; experiment: Inhibition of MMP3
# Target sequence in this assay (P08254 whole entry): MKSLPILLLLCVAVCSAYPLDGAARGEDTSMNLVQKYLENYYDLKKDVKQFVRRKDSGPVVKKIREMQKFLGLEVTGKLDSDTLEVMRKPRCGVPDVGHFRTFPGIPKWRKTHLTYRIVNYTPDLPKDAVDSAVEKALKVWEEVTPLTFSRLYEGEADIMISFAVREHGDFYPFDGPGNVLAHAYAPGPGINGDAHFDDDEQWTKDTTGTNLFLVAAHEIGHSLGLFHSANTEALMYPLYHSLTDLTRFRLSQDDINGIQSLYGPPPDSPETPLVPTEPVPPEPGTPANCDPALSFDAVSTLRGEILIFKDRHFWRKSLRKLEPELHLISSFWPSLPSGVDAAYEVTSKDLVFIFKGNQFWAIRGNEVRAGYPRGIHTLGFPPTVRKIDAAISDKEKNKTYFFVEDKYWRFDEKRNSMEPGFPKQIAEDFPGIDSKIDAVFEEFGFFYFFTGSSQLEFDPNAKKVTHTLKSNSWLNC
# [14] = target: T2, Matrix metalloproteinase-9; experiment: Inhibition of MMP9
# T2 sequence (P14780 whole entry): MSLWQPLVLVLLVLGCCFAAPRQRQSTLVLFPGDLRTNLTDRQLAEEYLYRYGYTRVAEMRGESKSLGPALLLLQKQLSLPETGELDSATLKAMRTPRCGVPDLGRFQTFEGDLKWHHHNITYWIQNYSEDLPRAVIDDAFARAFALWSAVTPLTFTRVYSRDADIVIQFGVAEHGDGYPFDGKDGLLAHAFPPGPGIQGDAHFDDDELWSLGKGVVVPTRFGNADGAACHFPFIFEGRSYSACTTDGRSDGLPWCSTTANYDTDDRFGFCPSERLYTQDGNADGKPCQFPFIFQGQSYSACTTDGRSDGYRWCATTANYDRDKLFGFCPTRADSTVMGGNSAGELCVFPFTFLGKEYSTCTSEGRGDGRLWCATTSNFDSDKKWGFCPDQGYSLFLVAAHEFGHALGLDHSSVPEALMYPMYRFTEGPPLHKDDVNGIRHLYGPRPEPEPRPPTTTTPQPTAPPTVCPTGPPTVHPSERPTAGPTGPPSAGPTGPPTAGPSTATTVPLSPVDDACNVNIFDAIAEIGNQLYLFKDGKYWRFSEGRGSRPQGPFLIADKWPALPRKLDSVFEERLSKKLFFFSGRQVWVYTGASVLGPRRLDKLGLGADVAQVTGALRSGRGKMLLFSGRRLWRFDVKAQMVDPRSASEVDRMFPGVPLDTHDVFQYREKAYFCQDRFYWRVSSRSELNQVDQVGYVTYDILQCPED
Activity [2] [%],Activity [3] [%],Activity [4] [%],Activity [6] [%],IC50 [8] [µM],IC50 [11] [µM],IC50 [13] [µM],IC50 [14] [µM],SMILES,Activity [1],Activity [5],Activity [7],Activity [9],Activity [10],Activity [12]
> 70,> 70,> 70,> 70,–,–,–,–,[N-]=[N+]=NCc1cc(Cn2cc(NC(=O)CCCCCCC(=O)NO)cn2)cc(N=[N+]=[N-])c1,Toxic,Active,Active,–,–,–
–,–,–,–,9.33,108,12.1,22.9,[N-]=[N+]=NCc1cc(N=[N+]=[N-])cc(C(=O)Nc2ccc(-c3cc(C(=O)NCCCCCCC(=O)NO)no3)cc2)c1,–,–,–,Active,inactive,inactive
